Assay results: ChEMBL document CHEMBL1152987, “Emergence of the quinolone resistance-mediating gene aac(6')-Ib-cr in extended-spectrum-beta-lactamase-producing Klebsiella isolates collected in Slovenia between 2000 and 2005” (2007)

Columns and labels:
Type in all cases: functional
[1] = system: Klebsiella; assay: Antimicrobial activity against extended-spectrum-beta-lactamase-producing Klebsiella transconjugant TK1 isolate expressing quinolone resistance-mediating gene aac(6')-Ib-cr by Etest
Procedure, shortened: (§1)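 Transconjugants came from broth-free matings of Klebsiella donors with E. coli J53 Azr on brain heart infusion agar. Selection was for 24 h at 37°C on LB agar with sodium azide 150 μg/ml plus ampicillin 100, tetracycline 10, trimethoprim 25 or chloramphenicol 30 μg/ml, then replica plating ± ciprofloxacin 0.01 μg/ml. MICs were read by Etest per the manufacturer's instructions.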

[2] = system: Klebsiella; assay: Antimicrobial activity against extended-spectrum-beta-lactamase-producing Klebsiella transconjugant TK2 isolate expressing quinolone resistance-mediating gene aac(6')-Ib-cr by Etest; procedure, shortened: as §1
[3] = system: Klebsiella; assay: Antimicrobial activity against extended-spectrum-beta-lactamase-producing Klebsiella transconjugant TK3 isolate expressing quinolone resistance-mediating gene aac(6')-Ib-cr by Etest; procedure, shortened: as §1
[4] = system: Klebsiella; assay: Antimicrobial activity against extended-spectrum-beta-lactamase-producing Klebsiella transconjugant TK4 isolate expressing quinolone resistance-mediating gene aac(6')-Ib-cr by Etest; procedure, shortened: as §1
[5] = system: Klebsiella; assay: Antimicrobial activity against extended-spectrum-beta-lactamase-producing Klebsiella transconjugant TK5 isolate expressing quinolone resistance-mediating gene aac(6')-Ib-cr by Etest; procedure, shortened: as §1
[6] = system: Klebsiella; assay: Antimicrobial activity against extended-spectrum-beta-lactamase-producing Klebsiella transconjugant TK6 isolate expressing quinolone resistance-mediating gene aac(6')-Ib-cr by Etest; procedure, shortened: as §1
[7] = system: Klebsiella; assay: Antimicrobial activity against extended-spectrum-beta-lactamase-producing Klebsiella transconjugant TK7 isolate expressing quinolone resistance-mediating gene aac(6')-Ib-cr by Etest; procedure, shortened: as §1
[8] = system: Klebsiella; assay: Antimicrobial activity against extended-spectrum-beta-lactamase-producing Klebsiella transconjugant TK8 isolate expressing quinolone resistance-mediating gene aac(6')-Ib-cr by Etest; procedure, shortened: as §1
[9] = system: Klebsiella; assay: Antimicrobial activity against extended-spectrum-beta-lactamase-producing Klebsiella transconjugant TK9 isolate expressing quinolone resistance-mediating gene aac(6')-Ib-cr by Etest; procedure, shortened: as §1
[10] = system: Klebsiella; assay: Antimicrobial activity against extended-spectrum-beta-lactamase-producing Klebsiella transconjugant TK10 isolate expressing quinolone resistance-mediating gene aac(6')-Ib-cr by Etest; procedure, shortened: as §1
[11] = system: Klebsiella; assay: Antimicrobial activity against extended-spectrum-beta-lactamase-producing Klebsiella transconjugant TK11 isolate expressing quinolone resistance-mediating gene aac(6')-Ib-cr by Etest; procedure, shortened: as §1
[12] = system: Klebsiella; assay: Antimicrobial activity against extended-spectrum-beta-lactamase-producing Klebsiella transconjugant TK12 isolate expressing quinolone resistance-mediating gene aac(6')-Ib-cr by Etest; procedure, shortened: as §1
[13] = system: Klebsiella; assay: Antimicrobial activity against extended-spectrum-beta-lactamase-producing Klebsiella transconjugant TK13 isolate expressing quinolone resistance-mediating gene aac(6')-Ib-cr by Etest; procedure, shortened: as §1
[14] = system: Klebsiella; assay: Antimicrobial activity against extended-spectrum-beta-lactamase-producing Klebsiella transconjugant TK14 isolate expressing quinolone resistance-mediating gene aac(6')-Ib-cr by Etest; procedure, shortened: as §1
[15] = system: Klebsiella; assay: Antimicrobial activity against extended-spectrum-beta-lactamase-producing Klebsiella transconjugant TK15 isolate expressing quinolone resistance-mediating gene aac(6')-Ib-cr by Etest; procedure, shortened: as §1
[16] = system: Klebsiella; assay: Antimicrobial activity against extended-spectrum-beta-lactamase-producing Klebsiella transconjugant TK16 isolate expressing quinolone resistance-mediating gene aac(6')-Ib-cr by Etest; procedure, shortened: as §1
[17] = system: Klebsiella; assay: Antimicrobial activity against extended-spectrum-beta-lactamase-producing Klebsiella transconjugant TK17 isolate expressing quinolone resistance-mediating gene aac(6')-Ib-cr by Etest; procedure, shortened: as §1
[18] = system: Klebsiella; assay: Antimicrobial activity against extended-spectrum-beta-lactamase-producing Klebsiella transconjugant TK18 isolate expressing quinolone resistance-mediating gene aac(6')-Ib-cr by Etest; procedure, shortened: as §1
[19] = system: Klebsiella; assay: Antimicrobial activity against extended-spectrum-beta-lactamase-producing Klebsiella transconjugant TK19 isolate expressing quinolone resistance-mediating gene aac(6')-Ib-cr by Etest; procedure, shortened: as §1
[20] = system: Klebsiella; assay: Antimicrobial activity against extended-spectrum-beta-lactamase-producing Klebsiella transconjugant TK20 isolate expressing quinolone resistance-mediating gene aac(6')-Ib-cr by Etest; procedure, shortened: as §1
[21] = system: Klebsiella; assay: Antimicrobial activity against extended-spectrum-beta-lactamase-producing Klebsiella transconjugant TK21 isolate expressing quinolone resistance-mediating gene aac(6')-Ib-cr by Etest; procedure, shortened: as §1
[22] = system: Klebsiella; assay: Antimicrobial activity against extended-spectrum-beta-lactamase-producing Klebsiella transconjugant TK22 isolate expressing quinolone resistance-mediating gene aac(6')-Ib-cr by Etest; procedure, shortened: as §1
[23] = system: Klebsiella; assay: Antimicrobial activity against extended-spectrum-beta-lactamase-producing Klebsiella transconjugant TK23 isolate expressing quinolone resistance-mediating gene aac(6')-Ib-cr by Etest; procedure, shortened: as §1
[24] = system: Klebsiella; assay: Antimicrobial activity against extended-spectrum-beta-lactamase-producing Klebsiella transconjugant TK24 isolate expressing quinolone resistance-mediating gene aac(6')-Ib-cr by Etest; procedure, shortened: as §1
[25] = system: Klebsiella; assay: Antimicrobial activity against extended-spectrum-beta-lactamase-producing Klebsiella transconjugant TK25 isolate expressing quinolone resistance-mediating gene aac(6')-Ib-cr by Etest; procedure, shortened: as §1

Measured: MIC

O=C(O)c1cn(C2CC2)c2cc(N3CCNCC3)c(F)cc2c1=O [CIPROFLOXACIN]
0.125 µg/mL: all assays above
